Experimental data published in ChEMBL document CHEMBL4014350, “Alkoxyurea-Based Histone Deacetylase Inhibitors Increase Cisplatin Potency in Chemoresistant Cancer Cell Lines” (J Med Chem, 2017).
The source made the active and inactive calls. The rule behind the calls is not given here.

Assays:
CAL-27 [1] = assay: Potentiation of cisplatin-induced cytotoxicity against human CAL27 cells assessed as fold reduction in cisplatin IC50 at 1 uM preincubated for 48 hrs followed by cisplatin treatment measured after 72 hrs by MTT assay relative to cisplatin alone; format: functional
Procedure, shortened: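 Cells were preincubated 48 h with HDAC inhibitor, then cisplatin was added over a concentration range for 72 h, with MTT read-out. Shift factor is cisplatin-alone IC50 divided by combination IC50. Data are mean ± SEM of pooled data from at least three independent experiments, each in triplicate. Significance was by t test (p < 0.05).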

CAL-27 [2] = assay: Potentiation of 0.316 uM cisplatin-induced cytotoxicity against human CAL27 cells assessed as decrease in cell viability measuring combination index at 2000 uM preincubated for 48 hrs followed by cisplatin treatment measured after 72 hrs by MTT assay; format: functional; conditions: in the assay text read “at 2000 nM” for “at 2000 uM”
Procedure, shortened: (§1)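 Cal27 and cisplatin-resistant Cal27CisR cells were preincubated with the HDAC inhibitor for 48 h, then given cisplatin in combination. Viability was read by MTT after 72 h. The combination index was computed by the Chou–Talalay method: CI > 1 is antagonism, CI = 1 is additive, and CI < 0.9 is synergism. Points with fraction affected below 0.20 were flagged.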

CAL-27 [3] = assay: Potentiation of 0.5 uM cisplatin-induced cytotoxicity against human CAL27 cells assessed as decrease in cell viability by measuring combination index at 900 uM preincubated for 48 hrs followed by cisplatin treatment measured after 72 hrs by MTT assay; format: functional; procedure, shortened: as §1
CAL-27 [4] = assay: Potentiation of 0.5 uM cisplatin-induced cytotoxicity against human CAL27 cells assessed as decrease in cell viability by measuring combination index at 1000 uM preincubated for 48 hrs followed by cisplatin treatment measured after 72 hrs by MTT assay; format: functional; procedure, shortened: as §1
CAL-27 [5] = assay: Potentiation of 0.5 uM cisplatin-induced cytotoxicity against human CAL27 cells assessed as decrease in cell viability by measuring combination index at 2000 uM preincubated for 48 hrs followed by cisplatin treatment measured after 72 hrs by MTT assay; format: functional; procedure, shortened: as §1
CAL-27 [6] = assay: Potentiation of 1 uM cisplatin-induced cytotoxicity against human CAL27 cells assessed as decrease in cell viability by measuring combination index at 1000 uM preincubated for 48 hrs followed by cisplatin treatment measured after 72 hrs by MTT assay; format: functional; conditions: in the assay text read “at 1000 nM” for “at 1000 uM”; procedure, shortened: as §1
CAL-27 [7] = assay: Potentiation of 2 uM cisplatin-induced cytotoxicity against human CAL27 cells assessed as decrease in cell viability by measuring combination index at 900 uM preincubated for 48 hrs followed by cisplatin treatment measured after 72 hrs by MTT assay; format: functional; conditions: in the assay text read “at 900 nM” for “at 900 uM”
Procedure, shortened: (§2)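 HDAC inhibitor was added 48 h before cisplatin, then cells were exposed to cisplatin for 72 h and viability was read by MTT assay. Combination index was computed by the Chou–Talalay method: CI > 1 is antagonism, CI = 1 additive, CI < 0.9 synergism. Points with fraction affected below 0.20 were flagged.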

CAL-27 [8] = assay: Potentiation of 2 uM cisplatin-induced cytotoxicity against human CAL27 cells assessed as decrease in cell viability by measuring combination index at 1500 uM preincubated for 48 hrs followed by cisplatin treatment measured after 72 hrs by MTT assay; format: functional; conditions: in the assay text read “at 1500 nM” for “at 1500 uM”; procedure, shortened: as §2
CAL-27 [9] = assay: Potentiation of 5 uM cisplatin-induced cytotoxicity against human CAL27 cells assessed as decrease in cell viability by measuring combination index at 1000 uM preincubated for 48 hrs followed by cisplatin treatment measured after 72 hrs by MTT assay; format: functional; conditions: in the assay text read “at 1000 nM” for “at 1000 uM”; procedure, shortened: as §2
CAL-27 [10] = assay: Potentiation of 5 uM cisplatin-induced cytotoxicity against human CAL27 cells assessed as decrease in cell viability by measuring combination index at 1500 uM preincubated for 48 hrs followed by cisplatin treatment measured after 72 hrs by MTT assay; format: functional; conditions: in the assay text read “at 1500 nM” for “at 1500 uM”; procedure, shortened: as §2
[11] = target: T1, Histone deacetylase 1/6 (Homo sapiens) (UniProt Q13547+Q9UBN7); assay: Inhibition of HDAC1/HDAC6 in human Cal27CisR cells assessed as potentiation of 1 uM cisplatin-induced cytotoxicity by measuring combination index at 1000 uM preincubated for 48 hrs followed by cisplatin treatment measured after 72 hrs by MTT assay; format: cell-based
Procedure, shortened: (§3)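 Cal27CisR cells preincubated 48 h with the HDAC inhibitor, then exposed to cisplatin for 72 h. Viability read by MTT. Combination index calculated by the Chou–Talalay method: CI > 1 antagonism, CI = 1 additive, CI < 0.9 synergism. Points with fraction affected below 0.20 are flagged. Values are the mean of three experiments.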

[12] = target: T1, Histone deacetylase 1/6 (Homo sapiens); assay: Inhibition of HDAC1/HDAC6 in human Cal27CisR cells assessed as potentiation of 1 uM cisplatin-induced cytotoxicity by measuring combination index at 1500 uM preincubated for 48 hrs followed by cisplatin treatment measured after 72 hrs by MTT assay; format: cell-based; procedure, shortened: as §3
[13] = target: T1, Histone deacetylase 1/6 (Homo sapiens); assay: Inhibition of HDAC1/HDAC6 in human Cal27CisR cells assessed as potentiation of 1 uM cisplatin-induced cytotoxicity by measuring combination index at 2000 uM preincubated for 48 hrs followed by cisplatin treatment measured after 72 hrs by MTT assay; format: cell-based; procedure, shortened: as §3
[14] = target: T1, Histone deacetylase 1/6 (Homo sapiens); assay: Inhibition of HDAC1/HDAC6 in human Cal27CisR cells assessed as potentiation of 5 uM cisplatin-induced cytotoxicity by measuring combination index at 900 uM preincubated for 48 hrs followed by cisplatin treatment measured after 72 hrs by MTT assay; format: cell-based; procedure, shortened: as §1
[15] = target: T1, Histone deacetylase 1/6 (Homo sapiens); assay: Inhibition of HDAC1/HDAC6 in human Cal27CisR cells assessed as potentiation of 5 uM cisplatin-induced cytotoxicity by measuring combination index at 1000 uM preincubated for 48 hrs followed by cisplatin treatment measured after 72 hrs by MTT assay; format: cell-based; procedure, shortened: as §1
[16] = target: T1, Histone deacetylase 1/6 (Homo sapiens); assay: Inhibition of HDAC1/HDAC6 in human Cal27CisR cells assessed as potentiation of cisplatin-induced apoptosis at 1 uM preincubated for 48 hrs followed by cisplatin treatment for 6 hrs measured after 24 hrs by propidium iodide dye-based flow cytometry (reference value: 20.3%); format: cell-based; set-up: scale not given: the % may be the effect or the level left
CAL-27 [17] = assay: Induction of apoptosis in human CAL27 cells at 0.5 uM for 48 hrs by propidium iodide dye-based flow cytometry; format: functional, cell-based
[18] = target: T1, Histone deacetylase 1/6 (Homo sapiens); assay: Inhibition of HDAC1/HDAC6 in human Cal27CisR cells assessed as potentiation of 3.16 uM cisplatin-induced cytotoxicity by measuring combination index at 2000 nM preincubated for 48 hrs followed by cisplatin treatment measured after 72 hrs by MTT assay
CAL-27 [19] = assay: Potentiation of cisplatin-induced apoptosis in human CAL27 cells at 0.5 uM preincubated for 48 hrs followed by cisplatin treatment for 6 hrs measured after 24 hrs by propidium iodide dye-based flow cytometry; format: functional, cell-based
CAL-27 [20] = assay: Potentiation of 0.316 uM cisplatin-induced cytotoxicity against human CAL27 cells assessed as decrease in cell viability by measuring combination index at 500 nM preincubated for 48 hrs followed by cisplatin treatment measured after 72 hrs by MTT assay
CAL-27 [21] = assay: Potentiation of 2 uM cisplatin-induced cytotoxicity against human CAL27 cells assessed as decrease in cell viability by measuring combination index at 100 uM preincubated for 48 hrs followed by cisplatin treatment measured after 72 hrs by MTT assay; format: functional; conditions: in the assay text read “at 100 nM” for “at 100 uM”; procedure, shortened: as §2

T1 sequence (Q13547 whole entry, looked up): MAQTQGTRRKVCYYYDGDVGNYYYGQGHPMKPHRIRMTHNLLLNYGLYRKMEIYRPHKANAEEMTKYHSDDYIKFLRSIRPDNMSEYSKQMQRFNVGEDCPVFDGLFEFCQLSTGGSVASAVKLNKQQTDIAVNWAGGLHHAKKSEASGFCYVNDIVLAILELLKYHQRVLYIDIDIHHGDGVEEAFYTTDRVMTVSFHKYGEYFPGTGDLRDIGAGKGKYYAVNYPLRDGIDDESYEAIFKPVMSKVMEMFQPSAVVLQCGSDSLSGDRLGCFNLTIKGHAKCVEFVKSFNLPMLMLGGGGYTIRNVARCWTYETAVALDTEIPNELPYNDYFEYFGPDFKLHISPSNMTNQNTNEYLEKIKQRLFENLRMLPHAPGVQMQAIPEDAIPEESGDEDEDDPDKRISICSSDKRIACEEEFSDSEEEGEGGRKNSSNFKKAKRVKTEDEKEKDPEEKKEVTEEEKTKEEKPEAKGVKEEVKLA
T1 sequence (Q9UBN7 whole entry, looked up): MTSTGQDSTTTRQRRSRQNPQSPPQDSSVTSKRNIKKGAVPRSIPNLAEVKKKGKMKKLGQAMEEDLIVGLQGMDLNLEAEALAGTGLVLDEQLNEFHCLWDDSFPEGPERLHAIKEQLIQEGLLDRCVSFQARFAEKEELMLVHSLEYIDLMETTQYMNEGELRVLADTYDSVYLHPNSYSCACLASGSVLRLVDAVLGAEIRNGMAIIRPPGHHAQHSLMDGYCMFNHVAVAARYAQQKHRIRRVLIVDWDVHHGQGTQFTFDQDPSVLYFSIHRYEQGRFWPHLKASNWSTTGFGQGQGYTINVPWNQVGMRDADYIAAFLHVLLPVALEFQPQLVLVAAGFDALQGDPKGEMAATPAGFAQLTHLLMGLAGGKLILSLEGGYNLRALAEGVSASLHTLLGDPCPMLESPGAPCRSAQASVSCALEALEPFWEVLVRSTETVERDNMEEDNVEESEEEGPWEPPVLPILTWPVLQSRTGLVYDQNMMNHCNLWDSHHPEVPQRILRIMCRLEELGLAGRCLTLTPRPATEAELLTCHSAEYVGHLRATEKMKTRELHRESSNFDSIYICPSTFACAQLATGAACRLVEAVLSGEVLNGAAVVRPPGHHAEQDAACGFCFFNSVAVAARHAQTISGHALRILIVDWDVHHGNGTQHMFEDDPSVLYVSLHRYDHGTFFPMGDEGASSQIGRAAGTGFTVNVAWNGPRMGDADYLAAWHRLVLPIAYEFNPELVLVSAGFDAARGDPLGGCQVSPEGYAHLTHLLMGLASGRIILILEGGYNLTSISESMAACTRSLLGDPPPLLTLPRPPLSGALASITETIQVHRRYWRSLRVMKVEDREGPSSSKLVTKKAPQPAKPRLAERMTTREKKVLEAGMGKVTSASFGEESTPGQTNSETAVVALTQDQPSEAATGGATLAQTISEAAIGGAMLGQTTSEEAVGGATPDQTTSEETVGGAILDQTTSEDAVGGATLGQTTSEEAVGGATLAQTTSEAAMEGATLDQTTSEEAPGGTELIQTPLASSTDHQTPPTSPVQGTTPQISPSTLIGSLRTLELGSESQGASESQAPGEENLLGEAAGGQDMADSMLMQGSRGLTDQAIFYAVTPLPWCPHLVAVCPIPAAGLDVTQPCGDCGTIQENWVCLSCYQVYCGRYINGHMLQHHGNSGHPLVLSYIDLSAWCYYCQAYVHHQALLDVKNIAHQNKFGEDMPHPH

SMILES: COc1cc(NC(=O)NOCCCCCC(=O)NO)c2ncccc2c1
- fold change (FC) (CAL-27 [1]): 7.1
- CI (CAL-27 [2]): 0.92
- CI (CAL-27 [3]): 0.6
- CI (CAL-27 [4]): 0.67
- CI (CAL-27 [5]): 0.86
- CI (CAL-27 [6]): 0.5
- CI (CAL-27 [7]): 0.4
- CI (CAL-27 [8]): 0.6
- CI (CAL-27 [9]): 0.4
- CI (CAL-27 [10]): 0.55
- CI [11]: 0.85
- CI [12]: 1
- CI [13]: 0.82
- CI [14]: 0.52
- CI [15]: 0.43
- Activity [16]: 56.3%
- Activity (CAL-27 [17]): inactive
- CI [18]: 0.6

SMILES: COc1cc(NC(=O)NOCCCCCC(=O)NO)c2nccc(C)c2c1
- Activity (CAL-27 [19]): Active
- CI (CAL-27 [20]): <0.2

SMILES: COc1cc(NC(=O)NOCCCCCC(=O)NO)c2nc(OC)cc(C)c2c1
- CI (CAL-27 [21]): 0.31
